The target of series [1] is T1, Cytochrome P450 1A2 (Homo sapiens, UniProt P05177).
T1 sequence (P05177 whole entry): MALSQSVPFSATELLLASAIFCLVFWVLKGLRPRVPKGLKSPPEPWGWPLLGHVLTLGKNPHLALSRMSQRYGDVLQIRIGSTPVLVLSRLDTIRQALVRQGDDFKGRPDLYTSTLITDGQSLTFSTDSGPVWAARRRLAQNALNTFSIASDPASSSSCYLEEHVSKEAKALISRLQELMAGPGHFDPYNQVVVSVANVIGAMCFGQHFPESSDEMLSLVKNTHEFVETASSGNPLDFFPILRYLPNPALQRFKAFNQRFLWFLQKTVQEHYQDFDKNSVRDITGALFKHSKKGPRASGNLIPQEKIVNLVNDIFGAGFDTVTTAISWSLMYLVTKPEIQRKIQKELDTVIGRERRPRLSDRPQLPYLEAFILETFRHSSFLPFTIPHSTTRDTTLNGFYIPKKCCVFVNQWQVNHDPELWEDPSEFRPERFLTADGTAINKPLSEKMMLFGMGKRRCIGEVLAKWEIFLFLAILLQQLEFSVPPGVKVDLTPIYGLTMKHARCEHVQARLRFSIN
The series is described as follows: Inhibition of human CYP1A2 expressed in Escherichia coli DH5alpha. It counts as ADME.

A short description of series [2]: AUC in Sprague-Dawley rat at 2.9 mg/kg, po. In kind it is ADME, organism-based. The note with it: in vivo.
For series [3], the system named is Mus musculus. The series is described as follows: Toxicity in diet-induced obese mouse model assessed as effect on activity levels at 30 mg/kg, po qd for 7 days. In kind it is organism-based. Particulars: in vivo, 168 h. An outline of the steps: (§1)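 DIO mice were dosed by oral gavage once daily for 7 days, with a vehicle-dosed cohort as the comparator. Body weight was read relative to the vehicle group, and food intake and activity levels were monitored in dosed and vehicle cohorts. In some studies, animals were first acclimated to gavage for a few weeks, until their weights stopped changing, before dosing began.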

A short description of series [4]: Clearance in Sprague-Dawley rat at 2.9 mg/kg, po. It counts as ADME, organism-based. Particulars: in vivo.
Series [5] in a line: Half life in Sprague-Dawley rat at 2.9 mg/kg, po. In kind it is ADME, organism-based. The note with it: in vivo.
Series [6] concerns Mus musculus. In words: Antiobesity in diet-induced obese mouse model assessed as decrease in body weight at 30 mg/kg, po qd for 7 days relative to control. It counts as functional. The note with it: 168 h. In outline: as §1
A short description of series [7]: Oral bioavailability in Sprague-Dawley rat at 2.9 mg/kg. It counts as ADME, organism-based. The note with it: in vivo.
In series [8] the test system is Mus musculus. In words: Toxicity in diet-induced obese mouse model assessed as effect on food intake at 30 mg/kg, po qd for 7 days. In kind it is organism-based. The note with it: in vivo, 168 h. In outline:
as §1

The subject of series [9] is Rattus norvegicus. In words: Volume of distribution in Sprague-Dawley rat at 2.9 mg/kg, po. In kind it is ADME, organism-based. Particulars: in vivo.

Each structure is given as a SMILES string.

In turn, `Fc1cc2c3[nH]ncc3n(-c3cccnc3)c2cc1F` showed an IC50 in [1] of 0.0501 µM. In other words, the double-digit nanomolar range.

The compound `Cc1c(-n2c3ccc(F)cc3c3[nH]ncc32)cnc2[nH]cnc12` showed an IC50 in series [1] of more than 50.1 µM.

Consider `Fc1ccc2c(c1)c1[nH]ncc1n2-c1cccnc1`, for which, in series [1], the IC50 is 0.126 µM. That is a sub-micromolar value.

For the compound `Nc1ncc(-n2c3ccc(F)cc3c3[nH]ncc32)cc1Cl`, the IC50 in [1] was 0.158 µM.

With `Cc1cc(C(=O)NCCO)ccc1-n1c2ccc(F)cc2c2[nH]ncc21`, the IC50 in series [1] was 7.94 µM.

For `Cc1nc2[nH]cnc2cc1-n1c2ccc(F)cc2c2[nH]ncc21`, in series [2], the AUC was determined as 2240 ng·h/mL. Besides, the Activity entry in series [3] and in series [8] was “Non-toxic” throughout. Also, in series [4], the CL/F worked out at 17.2 mL/min/kg. This compound had an IC50 in series [1] of 3.16 µM. For the same compound, the half-life in series [5] is 6 h. The inhibition in vivo at 30 mg/kg in series [6] is 4%. In addition, in series [7], the bioavailability is 70%. This compound returned a Vd in series [9] of 1.597 L/kg.

`Clc1ccc2c3[nH]ncc3n(-c3cccnc3)c2c1` had an IC50 in [1] of 0.0631 µM.

In turn, `Cc1nc2c(cc1-n1c3ccc(F)cc3c3[nH]ncc31)ncn2C` gave an IC50 in series [1] of 20 µM. Compared with the last compound, the IC50 is about 320-fold higher.

As to `O=C(NCCO)c1ccc(-n2c3ccc(F)cc3c3[nH]ncc32)cc1`, the IC50 in series [1] was 7.94 µM.

The IC50 is the concentration that inhibits the measured activity by half. A high value points to a need for much substance. What is called AUC is the area under the concentration-time curve, a measure of exposure. A higher AUC goes with high exposure. As a reminder, the CL/F is the apparent clearance, not corrected for the fraction that reaches the circulation. By half-life is commonly meant the time needed for the level to fall by half in the phase considered. Read a high half-life as slow decline. As a reminder, the inhibition in vivo is the percentage by which the read-out fell short of the control. In general, bioavailability refers to the share of a dose that reaches the circulation, judged against a reference dose that is usually intravenous. The low end stands for poor availability, the high end for good availability.

These data come from ChEMBL document CHEMBL3797041, “Discovery of potent, reversible MetAP2 inhibitors via fragment based drug discovery and structure based drug design-Part 2” (Bioorg Med Chem Lett, 2016).
